Legend:
A3Bctd = A3Bctd (Homo sapiens, UniProt Q9UH17); assay: Intact protein mass spectrometry; assay type: binding
Summary of the method: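 Covalent test compound incubated with A3Bctd for 1 h and 3 h at varying molar equivalents of compound over protein, then analysed by intact protein mass spectrometry. Degree of covalent adduction was quantified from the intensity of the adduct mass species.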

UDG = molecular target: T1, UDG (Escherichia coli, UniProt P12295); details: cited from earlier work
T1 sequence (P12295 1-229): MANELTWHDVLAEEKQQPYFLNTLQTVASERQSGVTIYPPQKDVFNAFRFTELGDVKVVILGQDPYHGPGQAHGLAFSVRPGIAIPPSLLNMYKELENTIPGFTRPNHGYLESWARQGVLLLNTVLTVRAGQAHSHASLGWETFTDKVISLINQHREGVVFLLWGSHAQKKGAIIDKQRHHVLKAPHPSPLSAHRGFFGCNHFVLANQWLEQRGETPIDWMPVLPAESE

A3Bctd, sequence (Q9UH17 193-382): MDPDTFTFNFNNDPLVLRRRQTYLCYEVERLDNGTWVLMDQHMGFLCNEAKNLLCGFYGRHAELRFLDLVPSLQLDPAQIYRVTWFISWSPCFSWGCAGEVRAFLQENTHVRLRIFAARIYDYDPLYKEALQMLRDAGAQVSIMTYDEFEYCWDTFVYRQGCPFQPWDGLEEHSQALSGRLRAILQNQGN

| multiple adduction events (in words) (A3Bctd) | Compound | inhibition of UDG (in words) (UDG) |
| --- | --- | --- |
| Multiple adduction events are detected | CCC1(O)CCCN(C(=O)c2ccc(-c3ccc(F)c(NC(=O)CCl)c3)cc2)C1 (centres unmarked) [Compound 24] |  |
|  | O=C(O)C1=CC(=C(c2ccc(O)c(C(=O)O)c2)c2ccc(O)c(C(=O)O)c2)C=CC1=O [MN1, aurintricarboxylic acid] | inhibits UDG |
